The list is not random: actives were taken first. Their share in the collection is about 2.3%.
PLCb3 inh: PLC-beta3 (human) inhibition, primary screen | Q01970 | Purified PLC-beta3, fluorogenic substrate, fluorescence | inhibition, % at 12.2 µM | 370,000 tested, 0.18% active | AID 720704; in the data active = inhibition above about 11%;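 also: 0% = median of compound wells on plate and 100% = full blocker control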
DDE Tn6 FP inh: disrupts Tn6 cyclic peptide binding to fibrin D-Dimer-E complex; Fibrin DD(E) TRITC-Tn6 fluorescence polarization displacement; P02675; 370,000 tested, 0.21% active; inhibition, % at 8.3 µM;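 active = inhibition above a per-campaign cutoff: mean of compounds within control limits plus 3 SD, cut at about 15% in these data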;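 also: 0% = median of all compound wells on the plate and 100% = blocking peptide control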
ADAM17 inh: inhibitors of human ADAM17; P78536; recombinant ADAM17, EDANS/DABCYL FRET peptide cleavage; inhibition, % at 6.95 µM; 370,000 tested, 0.83% active; AID 720648;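 active = inhibition above the mean of compounds lying between control limits plus 3 SD, set per campaign, cut at about 8.5% in these data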;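 also: 0% = DMSO-only wells as the low control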
Tn7 DDE FP: DD(E)-Tn7 binding inhibition, primary FP screen; inhibition, % at 8.3 µM; FP displacement of FITC-Tn7 peptide from fibrin DD(E); 0% = median of compound wells per plate; 370,000 tested, 0.13% active;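 active = inhibition above the mean of compounds falling within the control limits plus 3 SD of them, cut at about 14% in these data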;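 also: 0% = plate median of compound wells and 100% = 10 µM Aha-Tn7 peptide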
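Test system: human clot-derived fibrin DD(E) complex / Quantity: 2 µM final DD(E) protein / Incubation: 10 min plus 3 h, room temperature / Measured by: fluorescence polarization / Benchmarks: high control of 10 µM Aha-Tn7 peptide / Replicates: singlicate testing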
PLCg1 inh: blocks human PLC-gamma1 enzyme activity; 370,000 tested, 0.84% active; purified PLC-gamma1, fluorogenic substrate, fluorescence; P19174; inhibition, % at 12.2 µM
Target sequence (P19174 whole entry, looked up): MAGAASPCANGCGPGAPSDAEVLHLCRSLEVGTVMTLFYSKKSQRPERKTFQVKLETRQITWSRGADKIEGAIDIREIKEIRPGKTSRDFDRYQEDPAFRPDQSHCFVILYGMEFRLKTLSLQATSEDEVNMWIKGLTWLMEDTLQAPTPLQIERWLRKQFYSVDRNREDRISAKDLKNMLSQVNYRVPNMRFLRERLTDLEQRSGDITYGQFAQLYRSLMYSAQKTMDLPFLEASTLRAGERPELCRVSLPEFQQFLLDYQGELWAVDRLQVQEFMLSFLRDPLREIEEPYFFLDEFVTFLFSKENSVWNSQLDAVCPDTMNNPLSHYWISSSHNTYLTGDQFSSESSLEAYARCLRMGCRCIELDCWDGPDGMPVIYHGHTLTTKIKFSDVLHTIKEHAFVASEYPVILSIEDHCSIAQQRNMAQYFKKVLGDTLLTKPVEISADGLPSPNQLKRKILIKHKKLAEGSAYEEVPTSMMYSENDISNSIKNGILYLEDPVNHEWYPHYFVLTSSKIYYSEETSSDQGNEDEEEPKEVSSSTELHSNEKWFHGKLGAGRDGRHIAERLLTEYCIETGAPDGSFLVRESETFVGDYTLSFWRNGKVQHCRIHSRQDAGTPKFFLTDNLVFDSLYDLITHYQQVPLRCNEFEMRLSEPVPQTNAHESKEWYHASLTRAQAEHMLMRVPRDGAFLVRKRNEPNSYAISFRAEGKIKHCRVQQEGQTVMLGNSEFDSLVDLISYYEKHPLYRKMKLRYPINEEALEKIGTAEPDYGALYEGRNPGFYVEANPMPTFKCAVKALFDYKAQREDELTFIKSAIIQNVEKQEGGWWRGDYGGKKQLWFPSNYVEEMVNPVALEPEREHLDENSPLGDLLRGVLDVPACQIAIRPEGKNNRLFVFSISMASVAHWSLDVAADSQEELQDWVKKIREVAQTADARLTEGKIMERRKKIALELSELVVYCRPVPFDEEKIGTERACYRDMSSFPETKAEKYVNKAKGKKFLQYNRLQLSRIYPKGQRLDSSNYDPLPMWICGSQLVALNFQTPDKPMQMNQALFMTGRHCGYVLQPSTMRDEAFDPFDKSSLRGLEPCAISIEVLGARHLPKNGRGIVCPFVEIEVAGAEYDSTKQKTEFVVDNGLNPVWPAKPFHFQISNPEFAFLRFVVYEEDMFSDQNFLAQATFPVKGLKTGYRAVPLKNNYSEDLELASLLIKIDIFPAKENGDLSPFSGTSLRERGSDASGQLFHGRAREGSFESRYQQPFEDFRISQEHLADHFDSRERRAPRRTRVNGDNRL
ADAM10 inh: ADAM10 inhibition, QFRET primary screen; 370,000 tested, 0.62% active; inhibition, % at 7 µM; recombinant ADAM10, EDANS/DABCYL FRET peptide cleavage, 3 h; O14672; AID 720582;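 active = inhibition above a per-campaign cutoff equal to the mean of compounds falling between control-based bounds plus 3 SD, cut at about 20% in these data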;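 also: 0% = DMSO wells while the 100% control is not disclosed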
PLCg1 ctr: inhibits human PLC-gamma1 in PLC-beta3 counter-screen; shares compounds with PLCg1 inh; inhibition, % at 12.3 µM; purified PLC-gamma1, fluorogenic substrate, fluorescence; AID 743258; 3,300 tested, 3.1% active
PLCbeta3 conf: confirmation of human PLC-beta3 inhibitors | shares compounds with PLCg1 inh | purified PLC-beta3, fluorogenic substrate fluorescence | inhibition, % at 12.3 µM | 3,300 tested, 1% active | AID 743261; in the data active = inhibition above about 11%
Numbers without * were called inactive; · = no result given. Rule as the data show it, unless noted: active = inhibition above about 9.5%; inactive = the rest.

SMILES	PLCb3 inh	DDE Tn6 FP inh	ADAM17 inh	Tn7 DDE FP	PLCg1 inh	ADAM10 inh	PLCg1 ctr	PLCbeta3 conf
Cc1ccc(-c2cc(-c3nnc4sc(COc5ccccc5)nn34)[nH]n2)cc1	-4.2	-4.5	-3.7	-3.5	2.9	-7.5	·	·
CCOCCCNC(=O)/C(C#N)=C/c1cc(OC)c(O)c([N+](=O)[O-])c1	8.1	-10.0	8.0	-0.8	12.5*	7.8	-2.4	-0.9
O=C(CC(=O)NN=C1CCCCCC1)NCc1cccnc1	6.1	2.1	6.0	-1.1	10.4*	11.5	1.3	1.3
COc1cccc(-c2nnc3sc(-c4ccc(Br)o4)nn23)c1	-3.1	7.9	-0.5	-3.1	-7.5	-2.4	·	·
Cc1ccc([C@@H]2CC=C(C(=O)O)[C@H](c3ccc(C(C)(C)C)cc3)N2S(=O)(=O)c2ccc(C)cc2)cc1	-1.0	-4.5	3.7	5.0	-1.0	17.7	·	·
CC(C)N(Cc1ccccc1)C(=O)CN1C(=O)NC2(CCCC2)C1=O	4.9	-3.8	4.7	-6.3	10.3*	-5.1	-8.3	-3.9
COc1cccc(NC(=O)c2ccccc2Oc2ccccc2)c1	-4.9	6.0	7.9	-2.9	9.8*	15.4	-9.6	-8.1
Clc1cccc(CNC2CCC23CCCCC3)c1 (centres undefined)	1.5	-1.2	-1.7	-2.1	1.1	5.3	·	·
Cc1ccc2nsnc2c1S(=O)(=O)NCCc1c(C)[nH]c2ccc(F)cc12	8.1	-0.4	7.0	0.6	10.2*	6.4	-0.7	-2.7
COc1cc(C(=O)Nc2ccc(Br)cc2C(=O)c2cc(OC)c(OC)c(OC)c2)cc(OC)c1OC	8.8	-0.5	5.8	-3.0	15.5*	0.8	-0.5	-8.1
Cc1ccccc1N1CCN(S(=O)(=O)c2ccc3c(c2)oc(=O)n3C)CC1	1.1	-11.2	4.1	-5.3	-2.0	8.3	·	·
COC(=O)[C@]12C[C@H](CC(=O)N3CCCCC3)C(=O)N(Cc3ccc4c(c3)OCO4)C1=C[C@H](C(C)C)O[C@@H]2C1CC1	3.7	9.6	1.5	-3.8	-0.8	8.6	·	·
O=C(Nc1ccc(Br)cc1)C1CCCN(S(=O)(=O)c2cccnc2)C1 (centres undefined)	11.2*	2.9	5.0	-1.6	5.1	14.7	1.2	4.0
O=C1CCN(Cc2ccc(O)cc2)CCN1[C@H](CO)c1ccccc1	3.8	2.0	0.0	1.7	9.7*	1.7	-1.9	-0.9
COc1ccc(C2=NN(C(=O)CCCC(=O)O)C(c3cn(-c4ccccc4)nc3-c3ccccc3)C2)cc1 (centres undefined)	7.3	0.1	6.9	-6.0	13.8*	7.4	-0.6	-10.6
Cc1ccc(OC(=O)C2CCN(C(=O)c3ccccc3C)CC2)c(Br)c1	-0.3	-8.3	7.2	-3.7	10.8*	-10.7	-3.6	-5.2
COC(=O)[C@]12C[C@H](CC(=O)NCC3CCCCC3)C(=O)N(Cc3ccco3)C1=C[C@H](COCc1ccccc1)O[C@@H]2C	-3.7	2.4	-0.9	-5.0	-1.1	-6.0	·	·
O=C(COC(=O)/C=C/c1ccccc1[N+](=O)[O-])Nc1ccc(OCc2ccccc2)cc1	1.1	0.3	0.2	-1.6	2.6	4.1	·	·
COc1ccc(NS(=O)(=O)c2ccc(O)c(C(=O)OCC(=O)NC(C)C3CC4CCC3C4)c2)cc1 (centres undefined)	-7.8	-3.4	-6.0	-0.6	-0.8	-4.8	·	·
N#CCOc1nc(N2CCCC2)nc(N2CCCC2)n1	1.3	-2.2	-10.1	-1.3	-1.4	-8.1	·	·
COC(=O)[C@@]12CCCCC3=C1N(CCC3)C(=O)[C@H]2CC(=O)NCCCCc1ccccc1	0.3	-3.8	-0.7	-4.8	-1.5	0.3	·	·
